In ChEMBL document CHEMBL3352487, “Synthesis, antibacterial activity, and biological evaluation of formyl hydroxyamino derivatives as novel potent peptide deformylase inhibitors against drug-resistant bacteria” (Eur J Med Chem, 2014) one finds MIC and MRT last data, which are given here for one compound.

≈ marks a conversion by molar mass, not a printed value.

The subject of data set [1] is Staphylococcus aureus. Description: Antimicrobial activity against Staphylococcus aureus isolate CL 938 after 24 hrs by broth microdilution method. Conditions: isolate CL 938, 24 h. The data set is classed as functional. The procedure, abridged:
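Broth microdilution following NCCLS M7-A4; ATCC strains and clinical isolates from a provincial hospital.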
(In general: Dilution methods test growth across graded concentrations, often in twofold steps.)

Data set [2] in a line: Mean residence time (0 to t) in Sprague-Dawley rat at 25 mg/kg, po. The data set is classed as ADME, organism-based. Also noted: dose 25 mg/kg, route oral. The following applies: in vivo.

By MIC is commonly meant the smallest concentration in the dilution series that meets the test's criterion for growth inhibition. A lower MIC goes with greater potency. As a reminder, the MRT last is a mean duration of stay, worked out from the concentration-time curve. Turning to `CCCC[C@H](CN(O)C=O)C(=O)N1CC=C[C@H]1C(=O)Nc1ccc(F)c[n+]1[O-]`, inhibition of growth in data set [1] (MIC) required 1 µg/mL (≈ 2.54 µM). In data set [2], this compound registered an MRT last of 2.34 h.
